# Most compounds without a hit are left out; they make up all but 27% or so of the library.
# Rev-RRE block: inhibitors of HIV-1 Rev-RRE RNA interaction. Rev peptide-RRE RNA binding, FRET. inhibition, % at 8 µM. 97,000 compounds, 0.79% hits. AID 704;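 active = inhibition above the screen-wide mean plus 3 SD, cut at about 35% in these data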
#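 Test system: Cy5-tagged RRE RNA duplex with fluorescein-tagged Rev peptide; Probe or stimulus: labelled Rev peptide; Schedule: 5 min preincubation and 15 min binding, 25 °C; Signal: FRET fluorescence readout; Evaluation: % inhibition from 671/540 nm acceptor-to-donor ratio, scaled between controls; Control set: DMSO and neomycin B.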
# Cav3 T inh: human Cav3.2 channel inhibition, primary screen; B-score at 10 µM; Cav3.2-expressing cells, Fluo-4 calcium fluorescence FDSS; stronger effect = lower value; 100,000 compounds, 4% hits;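 active = single-dose well whose peak fluorescence ratio is a statistical outlier from its plate by either plate-standardised score or position-corrected B-score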
# CYP2C9 inhib: blocks human cytochrome P450 2C9. P11712. 96,000 compounds, 20% hits. AID 777. inhibition, % at 5 µM. CYP2C9 Supersomes, luciferin-H conversion, luminescence;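 active = blocking of liver enzyme CYP2C9 beyond about 50% at 5 µM, limit read from the data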
# CYP2C9 act: CYP2C9 (human) activation; P11712; recombinant CYP2C9, luciferin-H conversion, luminescence; stronger effect = higher value; factor 1 = untreated enzyme, 0 = blocked; activation factor at 5 µM; 96,000 compounds, 1.4% hits;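 active = activation factor of 2 or more for CYP2C9 at a 5 µM dose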
# CYP2C19 activ: activators of human cytochrome P450 2C19; P33261; recombinant CYP2C19, luciferin-H EGE luminescence; stronger effect = higher value; 0 = fully inhibited enzyme, 1 = untreated enzyme; activation factor at 5 µM; 96,000 tested, under 10 active; AID 1025;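 active = activation factor of at least 2 at 5 µM in the primary screen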
# CYP2C19 inhib: blocks human cytochrome P450 2C19; CYP2C19 Supersomes, luciferin-H EGE luminescence, 30 min; 96,000 compounds, 21% hits; inhibition, % at 5 µM; P33261;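 active = CYP2C19 inhibition above a set limit at 5 µM in the primary screen, cut at about 50% in these data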
# A number is an active result; i = inactive; nt = no result shown.
SMILES,Rev-RRE block,Cav3 T inh,CYP2C9 inhib,CYP2C9 act,CYP2C19 activ,CYP2C19 inhib
O=C(CN1C(=O)c2cccc3cccc1c23)Nc1cccnc1,i,i,nt,nt,nt,nt
Cc1onc(-c2c(F)cccc2Cl)c1C(=O)Nc1nc2ccccc2[nH]1,i,i,93.3,i,i,56.8
COc1ccc(NC(=O)C2CCCN(S(=O)(=O)c3c(C)n[nH]c3C)C2)c(OC)c1 (configuration not stated),i,i,i,i,i,52.5
C=CCOC(=O)C1=C[C@@H](c2csc3ccccc23)C[C@@H](OCCCCO)O1,nt,i,nt,nt,nt,nt
Cc1c(C(=O)Nc2ccc(Cl)cc2)c2ccccn2c1C(=O)c1ccccc1,i,i,i,i,i,i
COc1ccc(-c2ccnc3nc(N4CCN(c5ccccc5)CC4)nn23)cc1,i,i,61,i,i,i
O=C1c2ccccc2C(=O)N1CCC(=O)N1CCCc2ccccc21,i,i,i,i,i,i
CC1(C)CC(=O)c2cnc(NC(=O)C3CCCC3)nc2C1,i,i,i,i,i,i
O=S(=O)(c1ccc(Cl)s1)N1CCc2ccccc2C1,i,i,i,i,i,67
CCCNS(=O)(=O)c1ccc(NC(=O)Cc2cccs2)cc1,i,i,nt,nt,nt,nt
CN(c1ccccc1C(=O)O)S(=O)(=O)c1ccc2c3c(cccc13)C(=O)N2,i,i,nt,nt,nt,nt
O=C(c1cnc2n(c1=O)CCS2)N1CCN(C(c2ccccc2)c2ccc(Cl)cc2)CC1 (configuration not stated),i,i,i,i,i,62.3
CC1=C(C(=O)OCC(C)C)C(c2ccsc2)NC(=O)N1 (configuration not stated),i,nt,52,i,i,65
Cc1nc(NCc2ccco2)[nH]c(=O)c1CCC(C)C,i,nt,i,i,i,57
CCOC(=O)CN1C(=O)N[C@@H](c2ccco2)C(C(C)=O)=C1C,nt,i,nt,nt,nt,nt
Cc1cc(C)cc(NS(=O)(=O)c2ccc(NC(=S)NC(=O)c3ccc(Br)o3)cc2)c1,i,i,74.0,i,i,i
O=C(c1cc2ccccn2n1)N1CCN(Cc2ccccc2)CC1,nt,i,i,i,i,96
CN1C(=O)/C(=C2/C=Cc3ccccc3N2CCCS(=O)(=O)O)SC1=S,i,nt,53,i,i,i
COC(=O)C(O)(CC(=O)Nc1ccc(C)c(F)c1)C(F)(F)F (configuration not stated),i,i,i,i,i,i
O=C(CN1CCOCC1)N(c1ccccc1)c1ccc2ccccc2c1,i,i,i,i,i,76
COc1ccc(CNC(=O)COC(=O)C2=COCCO2)cc1,i,i,i,i,i,i
CC(C)CCn1c(CN2CCN(c3cccc(Cl)c3)CC2)nc2c1c(=O)n(C)c(=O)n2C,nt,i,nt,nt,nt,nt
CC1(C)Cc2c(sc3c2c(=N)n(Cc2ccco2)c(=O)n3Cc2ccc(F)cc2)CO1,nt,i,i,i,i,i
CCOC(=O)C1=C(N)Oc2ccc3ccccc3c2C1c1cccnc1 (configuration not stated),i,i,nt,nt,nt,nt
COc1ccc(CNC(=O)COC(=O)c2cc(-c3cccs3)nc3ccccc23)cc1OC,i,i,75,i,i,i
CC1(C)CC2(CCO1)N1CC3(C)CN2CC(C)(C1)C3O (configuration not stated),i,i,51.8,i,i,i
O=C(CSCc1ccc(F)cc1)Nc1ccccc1,i,i,i,i,i,94
CCOC(=O)C1=C(C)NC(=O)CC1c1cc2c(cc1Br)OCO2 (configuration not stated),nt,i,90,i,i,99
CCN(CC)CCNc1nc(-c2ccco2)c2c(c1C#N)CC(C)(C)OC2,i,i,i,i,i,i

# Source: PubChem (several laboratories)
